Source: ChEMBL document CHEMBL4706563, “Triphenylethylene analogues: Design, synthesis and evaluation of antitumor activity and topoisomerase inhibitors” (Eur J Med Chem, 2020)
Calls of active or inactive are those of the source. The calls are words filed in the database; no cut-off is given here.

What was measured:
Type in all cases: functional
MCF7 = test: Antiproliferative activity against human MCF7 cells assessed as growth inhibition at 10 uM relative to control; conditions: read-out: GI
Summary of the method: (§1)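 Single-dose screen run by the US National Cancer Institute across its 60-human tumour cell line panel. Each compound was tested at one concentration. Percent growth inhibition was recorded for each cell line.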

[1] = Antiproliferative activity against human colon cancer cells; conditions: Colon cancer cell line
SF-295 = test: Antiproliferative activity against human SF-295 cells assessed as growth inhibition at 10 uM relative to control; conditions: read-out: GI; summary of the method: as §1
MDA-MB-468 = test: Antiproliferative activity against human MDA-MB-468 cells assessed as growth inhibition at 10 uM relative to control; conditions: read-out: GI; summary of the method: as §1
[2] = Antiproliferative activity against human renal cancer cells; conditions: Renal cancer cell line, read-out: LC50 (the source's name)
A549 = test: Antiproliferative activity against human A549 cells assessed as growth inhibition at 10 uM relative to control; conditions: read-out: GI; summary of the method: as §1
UACC-62 = test: Antiproliferative activity against human UACC-62 cells assessed as growth inhibition at 10 uM relative to control
Summary of the method: (§2)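 NCI 60 human tumour cell line panel screen. Compounds tested at a single dose and growth inhibition (%) determined for each line.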

[3] = Antiproliferative activity against human breast cancer cells; conditions: Breast cancer cell line
SNB-19 = test: Antiproliferative activity against human SNB-19 cells assessed as growth inhibition at 10 uM relative to control; conditions: read-out: GI; summary of the method: as §2
NCI-H322M = test: Antiproliferative activity against human NCI-H322M cells assessed as growth inhibition at 10 uM relative to control; conditions: read-out: GI; summary of the method: as §1
T47D = test: Antiproliferative activity against human T47D cells assessed as growth inhibition at 10 uM relative to control; summary of the method: as §2
HCC 2998 = test: Antiproliferative activity against human HCC 2998 cells assessed as growth inhibition at 10 uM relative to control; conditions: read-out: GI; summary of the method: as §1
RPMI-8226 = test: Antiproliferative activity against human RPMI-8226 cells assessed as growth inhibition at 10 uM relative to control; conditions: read-out: GI; summary of the method: as §1
OVCAR-4 = test: Antiproliferative activity against human OVCAR-4 cells assessed as growth inhibition at 10 uM relative to control; conditions: read-out: GI; summary of the method: as §1
[4] = Antiproliferative activity against human Non-small cell lung cancer cells; conditions: Non-small cell lung cancer cell line
HCT-116 = test: Antiproliferative activity against human HCT-116 cells assessed as growth inhibition at 10 uM relative to control; conditions: read-out: GI; summary of the method: as §1
[5] = Antiproliferative activity against human Melanoma cells; conditions: Melanoma cell line
A498 = test: Antiproliferative activity against human A498 cells assessed as growth inhibition at 10 uM relative to control; conditions: read-out: GI; summary of the method: as §1
CAKI-1 = test: Antiproliferative activity against human CAKI-1 cells assessed as growth inhibition at 10 uM relative to control; conditions: read-out: GI; summary of the method: as §1
K562 = test: Antiproliferative activity against human K562 cells assessed as growth inhibition at 10 uM relative to control; summary of the method: as §1
SK-MEL-5 = test: Antiproliferative activity against human SK-MEL-5 cells assessed as growth inhibition at 10 uM relative to control; conditions: read-out: GI; summary of the method: as §2
HOP-92 = test: Antiproliferative activity against human HOP-92 cells assessed as growth inhibition at 10 uM relative to control; summary of the method: as §1
NCI-H522 = test: Antiproliferative activity against human NCI-H522 cells assessed as growth inhibition at 10 uM relative to control; conditions: read-out: GI; summary of the method: as §1
NCI/ADR-RES = test: Antiproliferative activity against human NCI/ADR-RES cells assessed as growth inhibition at 10 uM relative to control; conditions: read-out: GI; summary of the method: as §1
HOP-62 = test: Antiproliferative activity against human HOP-62 cells assessed as growth inhibition at 10 uM relative to control; conditions: read-out: GI; summary of the method: as §1
MDA-MB-231 = test: Antiproliferative activity against human MDA-MB-231 cells assessed as growth inhibition at 10 uM relative to control; conditions: read-out: GI; summary of the method: as §1
KM12 = test: Antiproliferative activity against human KM12 cells assessed as growth inhibition at 10 uM relative to control; conditions: read-out: GI; summary of the method: as §1
SR = test: Antiproliferative activity against human SR cells assessed as growth inhibition at 10 uM relative to control; conditions: read-out: GI; summary of the method: as §2
SK-MEL-28 = test: Antiproliferative activity against human SK-MEL-28 cells assessed as growth inhibition at 10 uM relative to control; conditions: read-out: GI; summary of the method: as §2
Malme-3M = test: Antiproliferative activity against human Malme-3M cells assessed as growth inhibition at 10 uM relative to control; conditions: read-out: GI; summary of the method: as §1
IGROV-1 = test: Antiproliferative activity against human IGROV-1 cells assessed as growth inhibition at 10 uM relative to control; conditions: read-out: GI; summary of the method: as §1
ACHN = test: Antiproliferative activity against human ACHN cells assessed as growth inhibition at 10 uM relative to control; conditions: read-out: GI; summary of the method: as §1
HCT-15 = test: Antiproliferative activity against human HCT-15 cells assessed as growth inhibition at 10 uM relative to control; conditions: read-out: GI; summary of the method: as §1
SN12C = test: Antiproliferative activity against human SN12C cells assessed as growth inhibition at 10 uM relative to control; conditions: read-out: GI; summary of the method: as §2
786-0 = test: Antiproliferative activity against human 786-0 cells assessed as growth inhibition at 10 uM relative to control; conditions: read-out: GI; summary of the method: as §1
TK-10 = test: Antiproliferative activity against human TK-10 cells assessed as growth inhibition at 10 uM relative to control; conditions: read-out: GI; summary of the method: as §2
SNB-75 = test: Antiproliferative activity against human SNB-75 cells assessed as growth inhibition at 10 uM relative to control; conditions: read-out: GI; summary of the method: as §2
SK-MEL-2 = test: Antiproliferative activity against human SK-MEL-2 cells assessed as growth inhibition at 10 uM relative to control; conditions: read-out: GI; summary of the method: as §1
[6] = Antiproliferative activity against human CNS cancer cells; conditions: CNS cell
HT-29 = test: Antiproliferative activity against human HT29 cells assessed as growth inhibition at 10 uM relative to control; conditions: read-out: GI; summary of the method: as §1
SK-OV-3 = test: Antiproliferative activity against human SK-OV-3 cells assessed as growth inhibition at 10 uM relative to control; conditions: read-out: GI; summary of the method: as §2
SW-620 = test: Antiproliferative activity against human SW-620 cells assessed as growth inhibition at 10 uM relative to control; conditions: read-out: GI; summary of the method: as §2
[7] = Antiproliferative activity against human ovarian cancer cells; conditions: Ovarian cancer cell line
BT-549 = test: Antiproliferative activity against human BT-549 cells assessed as growth inhibition at 10 uM relative to control; conditions: read-out: GI; summary of the method: as §1
MDA-MB-435 = test: Antiproliferative activity against human MDA-MB-435 cells assessed as growth inhibition at 10 uM relative to control; conditions: read-out: GI; summary of the method: as §1
DU-145 = test: Antiproliferative activity against human DU-145 cells assessed as growth inhibition at 10 uM relative to control; conditions: read-out: GI; summary of the method: as §1
SF-539 = test: Antiproliferative activity against human SF-539 cells assessed as growth inhibition at 10 uM relative to control; summary of the method: as §1
[8] = read-out: LC50 (the source's name)

## CC/C(=C(\c1ccccc1)c1ccc(OCCN(C)C)cc1)c1ccccc1 [TAMOXIFEN]
MCF7
  inhibition of growth at 10 µM: -10.3%
[1]
  GI50: 1.88 µM
  TGI: 5.96 µM
SF-295
  inhibition of growth at 10 µM: 59.8%
MDA-MB-468
  inhibition of growth at 10 µM: -13.3%
[2]
  CC50: 2.59 µM
A549
  inhibition of growth at 10 µM: 50.2%
UACC-62
  growth inhibition (GI): inactive
[3]
  GI50: 3.05 µM
  TGI: 10.4 µM
[3]; [8]
  CC50: 2.83 µM
SNB-19
  inhibition of growth at 10 µM: 47.4%
NCI-H322M
  inhibition of growth at 10 µM: 34%
T47D
  growth inhibition (GI): inactive
HCC 2998
  inhibition of growth at 10 µM: 83.7%
RPMI-8226
  inhibition of growth at 10 µM: -28.3%
OVCAR-4
  inhibition of growth at 10 µM: 53.7%
[4]
  GI50: 4.01 µM
  TGI: 9.2 µM
[4]; [8]
  CC50: 2.6 µM
HCT-116
  inhibition of growth at 10 µM: 73.8%
[5]
  GI50: 2.03 µM
  TGI: 5.49 µM
A498
  inhibition of growth at 10 µM: 35.9%
CAKI-1
  inhibition of growth at 10 µM: 70.9%
K562
  growth inhibition (GI): inactive
SK-MEL-5
  inhibition of growth at 10 µM: -95.2%
HOP-92
  growth inhibition (GI): inactive
NCI-H522
  inhibition of growth at 10 µM: 53.4%
NCI/ADR-RES
  inhibition of growth at 10 µM: 56.8%
HOP-62
  inhibition of growth at 10 µM: 56.9%
MDA-MB-231
  inhibition of growth at 10 µM: 54.8%
KM12
  inhibition of growth at 10 µM: 75%
SR
  inhibition of growth at 10 µM: -18.9%
SK-MEL-28
  inhibition of growth at 10 µM: 88.7%
Malme-3M
  inhibition of growth at 10 µM: -67.5%
IGROV-1
  inhibition of growth at 10 µM: 58.8%
ACHN
  inhibition of growth at 10 µM: 39.4%
HCT-15
  inhibition of growth at 10 µM: 92.4%
SN12C
  inhibition of growth at 10 µM: 52.3%
786-0
  inhibition of growth at 10 µM: -41%
TK-10
  inhibition of growth at 10 µM: 48.1%
SNB-75
  inhibition of growth at 10 µM: 60.1%
SK-MEL-2
  inhibition of growth at 10 µM: 31.5%
[6]
  GI50: 4.04 µM
  TGI: 10.6 µM
[6]; [8]
  CC50: 44.1 µM
HT-29
  inhibition of growth at 10 µM: -11.2%
SK-OV-3
  inhibition of growth at 10 µM: 33.2%
SW-620
  inhibition of growth at 10 µM: 95.1%
[7]
  GI50: 4.7 µM
  TGI: 11.9 µM
[7]; [8]
  CC50: 2.78 µM
BT-549
  inhibition of growth at 10 µM: 30.2%
MDA-MB-435
  inhibition of growth at 10 µM: 62.2%
DU-145
  inhibition of growth at 10 µM: 34.6%
SF-539
  growth inhibition (GI): inactive
